These results are taken from ChEMBL document CHEMBL4680091, “Discovery of Novel Spiro[3H-indole-3,2'-pyrrolidin]-2(1H)-one Compounds as Chemically Stable and Orally Active Inhibitors of the MDM2-p53 Interaction” (J Med Chem, 2016).

Data set [1] has as its target Tumour suppressor p53/oncoprotein Mdm2 (Homo sapiens, UniProt Q00987). In words: Inhibition of GST-tagged MDM2 (amino acids 17 to 111 residues)/p53 (unknown origin) interaction incubated for 15 mins by. Format: protein assay.
The subject of a further data set is SK-OV-3. Nature of the data set: Antiproliferative activity against human SK-OV-3 cells expression p53 mutant incubated for 3 days by Alamar Blue dye based assay. Format: functional, cell-based. The conditions noted are these: SK-OV-3, 72 h. In a few lines: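 p53-mutant SK-OV-3 cells were used in a growth/proliferation assay, with compounds tested up to 25 μM.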

The test system of a further data set is SJSA-1. Nature of the data set: Antiproliferative activity against human SJSA-1 cells expression wild type p53 incubated for 3 days by Alamar Blue dye based assay. Format: functional, cell-based. To be noted: SJSA-1, 72 h. On the technique in general: The colour change of resazurin is a common sign of viable cells or microbes.
Data set [2] is described as follows: Clearance in NMRI mouse at 5 mg/kg, iv. The conditions noted are these: in vivo. The class given is ADME, organism-based. Summed up: (§1)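 Non-tumor-bearing female NMRI nude mice were given a single dose by one of two routes. The iv arm received 5 mg/kg as a bolus in 25% HP-B-CD. The po arm received 50 mg/kg in 0.5% Natrosol (pH 7-8, NaOH titrated). Both used 10 ml/kg. Plasma levels were measured by LC/MS/MS, n=3 per dose group. Parameters came from non-compartmental analysis, with AUC0-24h by linear trapezoidal interpolation.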

Data set [3] can be described thus: Volume of distribution at steady state in NMRI mouse at 5 mg/kg, iv. Format: ADME, organism-based. The conditions noted are these: in vivo, read-out: Vdss. Summed up:
as §1

Data set [4] can be described thus: Oral bio availability in NMRI mouse at 50 mg/kg. Format: ADME, organism-based. To be noted: in vivo. In a few lines: as §1
A short description of data set [5]: Cmax in NMRI mouse at 50 mg/kg, po. The class given is ADME, organism-based. The arrangement: route oral, dose 50 mg/kg. To be noted: in vivo. Summed up: as §1
A short description of data set [6]: AUC (0 to 24 hrs) in NMRI mouse at 50 mg/kg, po. Format: ADME, organism-based. On the set-up: time < 24 hr, route oral, dose 50 mg/kg. To be noted: in vivo. Summed up: as §1

Some results are limits rather than exact numbers.

By IC50 is commonly meant the concentration that gives 50% inhibition. Read a low IC50 as greater potency in that assay. One may read the clearance as the rate of elimination divided by the concentration. A low value points to inefficient removal. As a reminder, the bioavailability is dose-corrected exposure relative to a reference, in per cent. A lower bioavailability goes with poor availability. One may read the Cmax as the highest concentration seen after dosing. The AUC(0-t) is the area under the concentration-time curve up to a stated or last time point. Lower therefore signals less exposure.

Sequence of Tumour suppressor p53/oncoprotein Mdm2 (P04637 whole entry, the tested form may be a part): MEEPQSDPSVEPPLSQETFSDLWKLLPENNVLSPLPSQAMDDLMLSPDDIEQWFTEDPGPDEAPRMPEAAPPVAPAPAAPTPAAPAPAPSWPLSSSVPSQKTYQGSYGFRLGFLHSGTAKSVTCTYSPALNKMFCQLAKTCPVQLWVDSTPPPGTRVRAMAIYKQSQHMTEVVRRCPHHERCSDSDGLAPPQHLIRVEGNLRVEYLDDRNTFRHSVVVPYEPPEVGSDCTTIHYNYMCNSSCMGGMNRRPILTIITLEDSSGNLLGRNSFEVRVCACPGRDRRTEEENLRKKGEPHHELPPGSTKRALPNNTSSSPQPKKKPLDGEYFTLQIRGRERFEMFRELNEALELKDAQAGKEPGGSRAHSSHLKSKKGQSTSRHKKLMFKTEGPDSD
Sequence of Tumour suppressor p53/oncoprotein Mdm2 (Q00987 whole entry, the tested form may be a part): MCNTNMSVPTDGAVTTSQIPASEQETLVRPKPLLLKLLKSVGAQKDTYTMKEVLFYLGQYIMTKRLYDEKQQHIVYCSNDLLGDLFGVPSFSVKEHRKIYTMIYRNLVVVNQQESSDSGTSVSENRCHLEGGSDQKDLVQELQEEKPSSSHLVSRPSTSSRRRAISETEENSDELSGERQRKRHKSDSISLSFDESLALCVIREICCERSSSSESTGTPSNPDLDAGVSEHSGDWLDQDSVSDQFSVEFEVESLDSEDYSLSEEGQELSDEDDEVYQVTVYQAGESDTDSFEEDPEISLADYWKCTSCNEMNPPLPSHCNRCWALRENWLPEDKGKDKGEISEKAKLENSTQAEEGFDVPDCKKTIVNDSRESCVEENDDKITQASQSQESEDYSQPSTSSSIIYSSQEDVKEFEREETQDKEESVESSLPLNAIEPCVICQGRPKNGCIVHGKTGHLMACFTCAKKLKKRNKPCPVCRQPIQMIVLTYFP

On to `O=C1Nc2cc(Cl)ccc2[C@]12N[C@@H](Cc1ccccc1)[C@@H]([N+](=O)[O-])[C@@H]2c1cccc(Cl)c1` (racemic), for which, in data set [1], the IC50 was determined as 15600 nM.

In data set [1], `CSC[C@@H]1N[C@@]2(C(=O)Nc3cc(Cl)ccc32)[C@@H](c2cccc(Cl)c2)[C@@H]1[N+](=O)[O-]` (racemic) showed a half-inhibitory concentration (IC50) of 24600 nM. The same measure, in the same setting: the result for `O=C(O)CN1CC[C@H]2[C@@H]1[C@H](c1cccc(Cl)c1)[C@]1(C(=O)Nc3cc(Cl)ccc31)N2CC1CC1` (racemic) reads 80 nM. On the same count and under the same terms, the result for `O=C(O)CC[C@@H]1N[C@@]2(C(=O)Nc3cc(Cl)ccc32)[C@@H](c2cccc(Cl)c2)[C@@H]1[N+](=O)[O-]` (racemic) reads 16000 nM.

`NC(=O)c1cccc(C[C@@H]2N[C@@]3(C(=O)Nc4cc(Cl)ccc43)[C@@H](c3cccc(Cl)c3)[C@@H]2[N+](=O)[O-])c1` (racemic) returned a 50% inhibitory concentration (IC50) in data set [1] of 18300 nM.

In the case of `O=C1Nc2cc(Cl)ccc2[C@]12CNC[C@@H]2c1cccc(Cl)c1` (racemic), in data set [1], inhibition was half-maximal at 36000 nM (IC50).

In data set [1], `CCOc1cccc(CN2[C@@H](C)[C@@H](N)[C@H](c3cccc(Cl)c3F)[C@]23C(=O)Nc2cc(Cl)ccc23)c1` returned an IC50 of 34 nM. In the case of `O=C1Nc2cc(Cl)ccc2[C@@]12[C@@H](c1cccc(Cl)c1F)[C@@H]1NCC[C@@H]1N2CC1CC1`, the IC50 is more than 25 µM in the data set with SK-OV-3, 2610 nM with SJSA-1 and 137 nM in data set [1].

For the compound `CCOc1cccc(CN2[C@H]3C[C@H](c4ccc(C(=O)O)cc4)N[C@H]3[C@H](c3cccc(Cl)c3F)[C@]23C(=O)Nc2cc(Cl)ccc23)c1`, in data set [2], the clearance was 23.2 mL/min/kg. The Vd in data set [3] is 1 L/kg. In data set [4], the bioavailability was 13%. The concentration in data set [5] peaked (Cmax) at 3.4 µM. Moreover, the results for the half-maximal inhibitory concentration (IC50) in the data set with SK-OV-3 and in the data set with SJSA-1 were more than 25 µM and 67 nM, respectively. Also, the AUC(0-t) at 24 h in data set [6] turned out to be 8 µM·h. In data set [1], `C[C@H]1[C@@H](N)[C@H](c2cccc(Cl)c2)[C@]2(C(=O)Nc3cc(Cl)ccc32)N1CC1CC1` came in with a half-maximal inhibitory concentration (IC50) of 563 nM.

As to `CC(C)CCN1[C@@H](C)[C@@H](N)[C@H](c2cccc(Cl)c2)[C@]12C(=O)Nc1cc(Cl)ccc12` (racemic), the IC50 in data set [1] stood at 1080 nM. The same measure, in the same setting: the result for `CC(=O)N1CC[C@H]2[C@@H]1[C@H](c1cccc(Cl)c1F)[C@]1(C(=O)Nc3cc(Cl)ccc31)N2CC1CC1` (racemic) reads 212 nM; that for `C[C@@H]1N[C@@]2(C(=O)Nc3cc(Cl)ccc32)[C@@H](c2cccc(Cl)c2)[C@@H]1[N+](=O)[O-]` (racemic), 40000 nM. The same measure, in the same setting: with `CC(C)(C)CN1C[C@@H](N)[C@H](c2cccc(Cl)c2)[C@]12C(=O)Nc1cc(Cl)ccc12` the figure was 819 nM; with `NC(=O)CC[C@@H]1N[C@@]2(C(=O)Nc3cc(Cl)ccc32)[C@@H](c2cccc(Cl)c2)[C@@H]1[N+](=O)[O-]` (racemic), 13500 nM. Take `C[C@H]1[C@@H](NCC(=O)O)[C@H](c2cccc(Cl)c2F)[C@]2(C(=O)Nc3cc(Cl)ccc32)N1CC1CC1`: the IC50 is more than 25 µM in the data set on SK-OV-3, 2880 nM in the data set on SJSA-1 and 62 nM in data set [1].

In turn, `CC(C)CN1C[C@@H](N)[C@H](c2cccc(Cl)c2)[C@]12C(=O)Nc1cc(Cl)ccc12` had a half-inhibitory concentration (IC50) in data set [1] of 944 nM. Take `O=C1Nc2cc(Cl)ccc2[C@]12N[C@@H](Cc1c[nH]cn1)[C@@H]([N+](=O)[O-])[C@@H]2c1cccc(Cl)c1` (racemic): in data set [1], the IC50 amounted to 15200 nM. Consider `NC(=O)c1ccc([C@H]2C[C@H]3[C@@H](N2)[C@H](c2cccc(Cl)c2F)[C@]2(C(=O)Nc4cc(Cl)ccc42)N3CC2CC2)cc1`, for which the clearance in data set [2] is 7.4 mL/min/kg. Moreover, the Vd in data set [3] stood at 2 L/kg. Moreover, in data set [4], the bioavailability worked out at 58%. In addition, in data set [5], the maximum concentration (Cmax) was 6.9 µM. The values for the 50% inhibitory concentration (IC50) in the data set with SK-OV-3 and with SJSA-1 were more than 25 µM and 1450 nM, respectively. This compound gave an AUC(0-t) at 24 h in data set [6] of 100 µM·h. Consider `O=C1Nc2cc(Cl)ccc2[C@]12NC[C@@H]([N+](=O)[O-])[C@@H]2c1cccc(Cl)c1` (racemic), for which half-maximal inhibition in data set [1] (IC50) required 36500 nM.

`O=C1Nc2cc(Cl)ccc2[C@]12N[C@@H](Cn1cncn1)[C@@H]([N+](=O)[O-])[C@@H]2c1cccc(Cl)c1` (racemic) registered a half-inhibitory concentration (IC50) in data set [1] of 5500 nM. `O=C(O)C[C@@H]1N[C@@]2(C(=O)Nc3cc(Cl)ccc32)[C@@H](c2cccc(Cl)c2)[C@@H]1[N+](=O)[O-]` (racemic) registered a concentration for half-maximal inhibition (IC50) in data set [1] of 18600 nM.

In data set [1], `C[C@@H]1N[C@@]2(C(=O)Nc3cc(Cl)ccc32)[C@@H](c2cccc(Cl)c2)[C@@H]1N` (racemic) came in with a half-inhibitory concentration (IC50) of 74000 nM. This IC50 is about 4-fold higher than that of the compound before. Same read-out and setting: the result for `O=C1Nc2cc(Cl)ccc2[C@]12N[C@@H](CO)[C@@H]([N+](=O)[O-])[C@@H]2c1cccc(Cl)c1` (racemic) reads 30700 nM.

Regarding `C[C@H]1[C@@H](N)[C@H](c2cccc(Cl)c2F)[C@]2(C(=O)Nc3cc(Cl)ccc32)N1CC1CC1`, the figures for the 50% inhibitory concentration (IC50) (in the data set with SK-OV-3; in the data set with SJSA-1; in data set [1]) were more than 25 µM, 2980 nM and 157 nM, respectively. `CCOc1cccc(CN2[C@H]3CCN(CC(=O)O)[C@H]3[C@H](c3cccc(Cl)c3F)[C@]23C(=O)Nc2cc(Cl)ccc23)c1`: the figures for the IC50 in the data set with SK-OV-3 and in the data set with SJSA-1 were more than 25 µM and 287 nM, respectively. For the compound `COC(=O)c1ccc([C@H]2C[C@H]3[C@@H](N2)[C@H](c2cccc(Cl)c2F)[C@]2(C(=O)Nc4cc(Cl)ccc42)N3CC2CC2)cc1`, the IC50 in data set [1] was found to be 81 nM. This lies in the double-digit nanomolar range. On the same count and under the same terms, the result for `O=C(O)CN1CC[C@H]2[C@@H]1[C@H](c1cccc(Cl)c1F)[C@]1(C(=O)Nc3cc(Cl)ccc31)N2CC1CC1` (racemic) reads 39 nM; that for `CC(=O)N[C@@H]1[C@H](C)N(CC2CC2)[C@@]2(C(=O)Nc3cc(Cl)ccc32)[C@H]1c1cccc(Cl)c1F`, 229 nM.

In turn, `C[C@H]1[C@@H](NCc2ccc(C(=O)O)cc2)[C@H](c2cccc(Cl)c2F)[C@]2(C(=O)Nc3cc(Cl)ccc32)N1CC1CC1` yielded a concentration for half-maximal inhibition (IC50) in data set [1] of 107 nM. Compared with the last compound, the IC50 is about 2.1-fold lower. The same measure, in the same setting: the result for `CC(C)CCN1[C@@H](Cn2cncn2)[C@@H](N)[C@H](c2cccc(Cl)c2)[C@]12C(=O)Nc1cc(Cl)ccc12` (racemic) reads 2060 nM; that for `CCOc1cccc(CN2[C@@H](C)[C@@H](N)[C@H](c3cccc(Cl)c3F)[C@]23C(=O)Nc2cc(Cl)ccc23)c1` (racemic), 57 nM.
